Calls of active or inactive are those of the source. No cut-off for these calls is given here.
organism: Gallus gallus; assay: Antiangiogenic activity in chicken embryo chorioallantoic membrane model assessed as inhibition of new blood vessel formation at 10 nmol/egg after 48 hrs by microscopy; assay type: functional, tissue-based; conditions: not given
Outline: (§1)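 Fertilized chicken eggs incubated seven days at 37.5 °C, ~55% humidity, and the air sac membrane was detached. Sterile 5 × 5 mm filter paper soaked with DMSO or compound (5 and 10 nmol/egg) was air-dried and placed on the CAM. Eggs were sealed and reincubated. Fat emulsion (20%) was injected into the CAM and vessels photographed. Three independent experiments.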

SMILES | inhibition
COc1cc2ccc(=O)oc2cc1OCC(O)CN1CCCCC1 (stereo not given) | Active
COc1cc2ccc(=O)oc2cc1OCC(=O)c1ccc(Cl)cc1 | Active

system: HUVEC; assay: Antiproliferative activity against HUVEC assessed as growth inhibition rate after 24 hrs by MTT assay; assay type: functional, cell-based; conditions: Homo sapiens
Outline: (§2)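 HUVECs (passages 3–5, primary cord isolates) seeded at 1 × 10⁴ cells/well. Medium replaced with M199 containing 1% FBS plus compound. Viability read by MTT after 24 h. Percent inhibition was calculated from A570 minus A630 of treated versus control wells, and IC50 determined. Triplicate experiments, means ± SEM.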

SMILES | IC50 [µM]
COc1cc2ccc(=O)oc2cc1OCC(O)CN1CCCCC1 (stereo not given) | 24.2
COc1cc2ccc(=O)oc2cc1OCC(=O)c1ccc(Cl)cc1 | 10

system: HUVEC; assay: Antiangiogenic activity against HUVEC assessed as inhibition of VEGF-induced cell migration at 25 umol/L after 20 hrs by Boyden chamber assay; assay type: functional, cell-based; conditions: Homo sapiens
Outline: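 Boyden chamber, 8.0 µm membrane. HUVECs at 80% confluence serum-starved 12 h in basal medium and suspended at 1 × 10⁶ cells/mL. Pre-treated 30 min at room temperature with DMSO or compound (final 25 µmol/L). After 20 h cells fixed, stained, and counted in five random fields. Triplicate experiments.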

SMILES | inhibition
COc1cc2ccc(=O)oc2cc1OCC(=O)c1ccc(Cl)cc1 | Active

system: HepG2; assay: Cytotoxicity against human HepG2 cells after 24 hrs by MTT assay; assay type: functional, cell-based; conditions: HepG2, 24 h

SMILES | IC50 [µM]
COc1cc2ccc(=O)oc2cc1OCC(O)CN1CCCCC1 (stereo not given) | 83.9
COc1cc2ccc(=O)oc2cc1OCC(=O)c1ccc(Cl)cc1 | 56.3

organism: Gallus gallus; assay: Antiangiogenic activity in chicken embryo chorioallantoic membrane model assessed as inhibition of new blood vessel formation at 5 nmol/egg after 48 hrs by microscopy; assay type: functional, tissue-based; conditions: not given; outline: as §1

SMILES | inhibition
COc1cc2ccc(=O)oc2cc1OCC(O)CN1CCCCC1 (stereo not given) | Active
COc1cc2ccc(=O)oc2cc1OCC(=O)c1ccc(Cl)cc1 | Active

system: HCT-116; assay: Cytotoxicity against human HCT116 cells after 24 hrs by MTT assay; assay type: functional, cell-based; conditions: HCT-116, 24 h

SMILES | IC50 [µM]
COc1cc2ccc(=O)oc2cc1OCC(O)CN1CCCCC1 (stereo not given) | 26.1
COc1cc2ccc(=O)oc2cc1OCC(=O)c1ccc(Cl)cc1 | 59.5

system: HUVEC; assay: Effect on total p38 MAPK level in VEGF-stimulated HUVEC pretreated at 10 to 50 umol/L for 30 mins before VEGF addition by Western blot analysis; assay type: functional, cell-based; conditions: Homo sapiens

SMILES | Activity
COc1cc2ccc(=O)oc2cc1OCC(O)CN1CCCCC1 (stereo not given) | inactive
COc1cc2ccc(=O)oc2cc1OCC(=O)c1ccc(Cl)cc1 | inactive

system: HUVEC; assay: Antiproliferative activity against HUVEC assessed as growth inhibition rate at 10 uM after 24 hrs by MTT assay; assay type: functional; conditions: Homo sapiens, read-out: GI; outline: as §2

SMILES | inhibition of growth at 10 µM [%]
COc1cc2ccc(=O)oc2cc1OCC(O)CN1CCCCC1 (stereo not given) | 31.4
COc1cc2ccc(=O)oc2cc1OCC(=O)c1ccc(Cl)cc1 | 62.6

system: MKN-45; assay: Cytotoxicity against human MKN45 cells after 24 hrs by MTT assay; assay type: functional, cell-based; conditions: MKN-45, 24 h

SMILES | IC50 [µM]
COc1cc2ccc(=O)oc2cc1OCC(O)CN1CCCCC1 (stereo not given) | 78.9
COc1cc2ccc(=O)oc2cc1OCC(=O)c1ccc(Cl)cc1 | 99.2

system: MDA-MB-231; assay: Cytotoxicity against human MDA-MB-231 cells after 24 hrs by MTT assay; assay type: functional, cell-based; conditions: MDA-MB-231, 24 h

SMILES | IC50 [µM]
COc1cc2ccc(=O)oc2cc1OCC(O)CN1CCCCC1 (stereo not given) | 51.6
COc1cc2ccc(=O)oc2cc1OCC(=O)c1ccc(Cl)cc1 | > 100

system: K562; assay: Cytotoxicity against human K562 cells after 24 hrs by MTT assay; assay type: functional, cell-based; conditions: K562, 24 h

SMILES | IC50 [µM]
COc1cc2ccc(=O)oc2cc1OCC(O)CN1CCCCC1 (stereo not given) | 43.7
COc1cc2ccc(=O)oc2cc1OCC(=O)c1ccc(Cl)cc1 | 52.5

system: HUVEC; assay: Antiangiogenic activity against HUVEC assessed as inhibition of VEGF-induced branching and network formation at 25 umol/L after 5 hrs by microscopy; assay type: functional, cell-based; conditions: Homo sapiens
Outline: (§3)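 Matrigel-coated wells gelled 37 °C 30 min. DMSO or compound (final 25 µmol/L) added for 30 min before plating. After 5 h, enclosed complete tubes counted in five random fields by microscopy. Triplicate experiments, means ± SEM.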

SMILES | inhibition
COc1cc2ccc(=O)oc2cc1OCC(O)CN1CCCCC1 (stereo not given) | Active
COc1cc2ccc(=O)oc2cc1OCC(=O)c1ccc(Cl)cc1 | Active

system: PANC-1; assay: Inhibition of MMP-2 protein expression in human PANC1 cells at 10 to 50 umol/L after 24 hrs by SDS-PAGE analysis; assay type: functional, cell-based; conditions: not given
Outline: (§4)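 Gelatin zymography of culture medium from equal numbers of PANC-1 cells exposed to compound for 24 h. Samples run non-reduced and unboiled on 10% polyacrylamide with 1 mg/mL gelatin. Gel washed in 2.5% Triton X-100 buffer, digested 14 h at 37 °C in Tris–HCl/CaCl2/ZnCl2 buffer pH 7.6, then Coomassie-stained. Clear bands imaged.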

SMILES | inhibition
COc1cc2ccc(=O)oc2cc1OCC(O)CN1CCCCC1 (stereo not given) | Active
COc1cc2ccc(=O)oc2cc1OCC(=O)c1ccc(Cl)cc1 | Active

system: not listed separately; assay: Inhibition of VEGF receptor signaling in HUVEC assessed a inhibition of VEGF-induced ERK1/2 phosphorylation pretreated at 10 to 50 umol/L for 30 mins before VEGF addition by Western blot analysis; assay type: cell-based; conditions: Homo sapiens

SMILES | inhibition
COc1cc2ccc(=O)oc2cc1OCC(O)CN1CCCCC1 (stereo not given) | Active
COc1cc2ccc(=O)oc2cc1OCC(=O)c1ccc(Cl)cc1 | inactive

system: not listed separately; assay: Inhibition of VEGF receptor signaling in HUVEC assessed a inhibition of VEGF-induced Akt phosphorylation pretreated at 10 to 50 umol/L for 30 mins before VEGF addition by Western blot analysis; assay type: cell-based; conditions: Homo sapiens

SMILES | inhibition
COc1cc2ccc(=O)oc2cc1OCC(O)CN1CCCCC1 (stereo not given) | Active
COc1cc2ccc(=O)oc2cc1OCC(=O)c1ccc(Cl)cc1 | Active

system: A-431; assay: Cytotoxicity against human A431 cells after 24 hrs by MTT assay; assay type: functional, cell-based; conditions: A-431, 24 h

SMILES | IC50 [µM]
COc1cc2ccc(=O)oc2cc1OCC(O)CN1CCCCC1 (stereo not given) | 93.9
COc1cc2ccc(=O)oc2cc1OCC(=O)c1ccc(Cl)cc1 | > 100

system: HUVEC; assay: Effect on total ERK1/2 level in VEGF-stimulated HUVEC pretreated at 10 to 50 umol/L for 30 mins before VEGF addition by Western blot analysis; assay type: functional, cell-based; conditions: Homo sapiens

SMILES | Activity
COc1cc2ccc(=O)oc2cc1OCC(O)CN1CCCCC1 (stereo not given) | inactive
COc1cc2ccc(=O)oc2cc1OCC(=O)c1ccc(Cl)cc1 | inactive

system: PBMC; assay: Cytotoxicity against human PBMC after 24 hrs by MTT assay; assay type: cell-based; conditions: not given

SMILES | IC50 [µM]
COc1cc2ccc(=O)oc2cc1OCC(O)CN1CCCCC1 (stereo not given) | > 100
COc1cc2ccc(=O)oc2cc1OCC(=O)c1ccc(Cl)cc1 | > 100

target: MAP kinase p38 (Homo sapiens) (UniProt O15264+Q15759+Q16539+P53778); assay: Inhibition of VEGF receptor signaling in VEGF-stimulated HUVEC assessed a effect on p38 MAPK phosphorylation pretreated at 10 to 50 umol/L for 30 mins before VEGF addition by Western blot analysis; assay type: protein assay; conditions: not given

SMILES | inhibition
COc1cc2ccc(=O)oc2cc1OCC(O)CN1CCCCC1 (stereo not given) | inactive
COc1cc2ccc(=O)oc2cc1OCC(=O)c1ccc(Cl)cc1 | inactive

system: PANC-1; assay: Cytotoxicity against human PANC1 cells after 24 hrs by MTT assay; assay type: functional, cell-based; conditions: PANC-1, 24 h

SMILES | IC50 [µM]
COc1cc2ccc(=O)oc2cc1OCC(O)CN1CCCCC1 (stereo not given) | > 100
COc1cc2ccc(=O)oc2cc1OCC(=O)c1ccc(Cl)cc1 | 19.8

system: HUVEC; assay: Effect on total src level in VEGF-stimulated HUVEC pretreated at 10 to 50 umol/L for 30 mins before VEGF addition by Western blot analysis; assay type: functional, cell-based; conditions: Homo sapiens

SMILES | Activity
COc1cc2ccc(=O)oc2cc1OCC(O)CN1CCCCC1 (stereo not given) | inactive
COc1cc2ccc(=O)oc2cc1OCC(=O)c1ccc(Cl)cc1 | inactive

system: not listed separately; assay: Inhibition of VEGF receptor signaling in VEGF-stimulated HUVEC assessed a effect on src phosphorylation pretreated at 10 to 50 umol/L for 30 mins before VEGF addition by Western blot analysis; assay type: cell-based; conditions: Homo sapiens

SMILES | inhibition
COc1cc2ccc(=O)oc2cc1OCC(O)CN1CCCCC1 (stereo not given) | inactive
COc1cc2ccc(=O)oc2cc1OCC(=O)c1ccc(Cl)cc1 | inactive

system: HUVEC; assay: Effect on total akt level in VEGF-stimulated HUVEC pretreated at 10 to 50 umol/L for 30 mins before VEGF addition by Western blot analysis; assay type: functional, cell-based; conditions: Homo sapiens

SMILES | Activity
COc1cc2ccc(=O)oc2cc1OCC(O)CN1CCCCC1 (stereo not given) | inactive
COc1cc2ccc(=O)oc2cc1OCC(=O)c1ccc(Cl)cc1 | inactive

system: HUVEC; assay: Antiangiogenic activity against HUVEC assessed as inhibition of VEGF-induced tube formation at 25 umol/L after 5 hrs by microscopy; assay type: functional, cell-based; conditions: Homo sapiens; outline: as §3

SMILES | inhibition
COc1cc2ccc(=O)oc2cc1OCC(O)CN1CCCCC1 (stereo not given) | Active
COc1cc2ccc(=O)oc2cc1OCC(=O)c1ccc(Cl)cc1 | Active

system: HuT78; assay: Cytotoxicity against human HUT78 cells after 24 hrs by MTT assay; assay type: functional, cell-based; conditions: HuT78, 24 h

SMILES | IC50 [µM]
COc1cc2ccc(=O)oc2cc1OCC(O)CN1CCCCC1 (stereo not given) | 46.6
COc1cc2ccc(=O)oc2cc1OCC(=O)c1ccc(Cl)cc1 | 62.1

system: BXPC-3; assay: Cytotoxicity against human BxPC3 cells after 24 hrs by MTT assay; assay type: functional, cell-based; conditions: BXPC-3, 24 h

SMILES | IC50 [µM]
COc1cc2ccc(=O)oc2cc1OCC(O)CN1CCCCC1 (stereo not given) | 35
COc1cc2ccc(=O)oc2cc1OCC(=O)c1ccc(Cl)cc1 | > 100

system: PANC-1; assay: Inhibition of MMP-9 protein expression in human PANC1 cells at 10 to 50 umol/L after 24 hrs by SDS-PAGE analysis; assay type: functional, cell-based; conditions: not given; outline: as §4

SMILES | inhibition
COc1cc2ccc(=O)oc2cc1OCC(O)CN1CCCCC1 (stereo not given) | Active
COc1cc2ccc(=O)oc2cc1OCC(=O)c1ccc(Cl)cc1 | Active

system: HL-60; assay: Cytotoxicity against human HL60 cells after 24 hrs by MTT assay; assay type: functional, cell-based; conditions: HL-60, 24 h

SMILES | IC50 [µM]
COc1cc2ccc(=O)oc2cc1OCC(O)CN1CCCCC1 (stereo not given) | 30.2
COc1cc2ccc(=O)oc2cc1OCC(=O)c1ccc(Cl)cc1 | 65.7

system: HUVEC; assay: Antiangiogenic activity against HUVEC assessed as inhibition of VEGF-induced migration at 25 umol/L after 20 hrs by microscopy; conditions: Homo sapiens

SMILES | inhibition
COc1cc2ccc(=O)oc2cc1OCC(O)CN1CCCCC1 (stereo not given) | Active
COc1cc2ccc(=O)oc2cc1OCC(=O)c1ccc(Cl)cc1 | Active

system: A549; assay: Cytotoxicity against human A549 cells after 24 hrs by MTT assay; assay type: functional, cell-based; conditions: A549, 24 h

SMILES | IC50 [µM]
COc1cc2ccc(=O)oc2cc1OCC(O)CN1CCCCC1 (stereo not given) | 42.7
COc1cc2ccc(=O)oc2cc1OCC(=O)c1ccc(Cl)cc1 | > 100

system: not listed separately; assay: Cytotoxicity against human SHG44 cells after 24 hrs by MTT assay; assay type: functional, cell-based; conditions: SHG-44, 24 h

SMILES | IC50 [µM]
COc1cc2ccc(=O)oc2cc1OCC(O)CN1CCCCC1 (stereo not given) | 42.8
COc1cc2ccc(=O)oc2cc1OCC(=O)c1ccc(Cl)cc1 | > 100

system: HUVEC; assay: Antiproliferative activity against HUVEC assessed as growth inhibition rate at 100 uM after 24 hrs by MTT assay; assay type: functional; conditions: Homo sapiens, read-out: GI; outline: as §2

SMILES | inhibition of growth at 100 µM [%]
COc1cc2ccc(=O)oc2cc1OCC(O)CN1CCCCC1 (stereo not given) | 80.7
COc1cc2ccc(=O)oc2cc1OCC(=O)c1ccc(Cl)cc1 | 83.8

system: MDA-MB-435; assay: Cytotoxicity against human MDA-MB-435 cells after 24 hrs by MTT assay; assay type: functional, cell-based; conditions: MDA-MB-435, 24 h

SMILES | IC50 [µM]
COc1cc2ccc(=O)oc2cc1OCC(O)CN1CCCCC1 (stereo not given) | 63
COc1cc2ccc(=O)oc2cc1OCC(=O)c1ccc(Cl)cc1 | 92.4
